ChEMBL document CHEMBL1938352, “Discovery of potent and liver-targeted stearoyl-CoA desaturase (SCD) inhibitors in a bispyrrolidine series” (Bioorg Med Chem Lett, 2012)

Columns and labels:
Stearoyl-CoA desaturase = target: T1, Stearoyl-CoA desaturase (Homo sapiens, UniProt O00767); assay: Inhibition of SCD-1 activity in organic anion transporting polypeptides-deficient human HepG2 cells assessed as reduction in [1-14C] stearoyl CoA desaturation by scintillation counting; format: cell-based
T1 sequence (O00767 whole entry): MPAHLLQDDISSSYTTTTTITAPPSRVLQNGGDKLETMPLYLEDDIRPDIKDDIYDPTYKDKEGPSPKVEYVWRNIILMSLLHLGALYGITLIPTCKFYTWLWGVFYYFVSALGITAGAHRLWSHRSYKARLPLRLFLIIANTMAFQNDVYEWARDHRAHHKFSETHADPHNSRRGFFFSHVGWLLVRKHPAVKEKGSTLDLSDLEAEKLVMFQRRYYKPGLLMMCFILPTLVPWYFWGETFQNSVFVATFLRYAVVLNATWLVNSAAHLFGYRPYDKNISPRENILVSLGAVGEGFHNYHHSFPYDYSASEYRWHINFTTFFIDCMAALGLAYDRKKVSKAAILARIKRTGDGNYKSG
How it was run: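 The whole-cell assay used human hepatocellular carcinoma HepG2 cells, which lack active OATPs. IC50 values are the average of at least two independent titrations.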

Acyl-CoA desaturase 1 [1] = target: T2, Acyl-CoA desaturase 1 (Rattus norvegicus, UniProt P07308); assay: Inhibition of SCD-1 activity in rat hepatocytes expressing organic anion transporting polypeptides assessed as reduction in [1-14C] stearoyl CoA desaturation by scintillation counting; format: cell-based, Hepatocyte
T2 sequence (P07308 whole entry): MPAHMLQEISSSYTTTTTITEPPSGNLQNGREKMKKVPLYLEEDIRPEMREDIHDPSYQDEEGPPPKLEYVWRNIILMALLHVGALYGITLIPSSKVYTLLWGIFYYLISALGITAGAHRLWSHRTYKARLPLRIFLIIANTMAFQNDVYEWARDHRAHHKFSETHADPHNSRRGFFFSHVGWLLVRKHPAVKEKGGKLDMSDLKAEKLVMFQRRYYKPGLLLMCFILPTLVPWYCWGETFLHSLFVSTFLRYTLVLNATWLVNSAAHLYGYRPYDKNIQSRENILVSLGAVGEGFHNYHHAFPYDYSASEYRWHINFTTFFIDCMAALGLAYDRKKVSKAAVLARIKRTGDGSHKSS
How it was run: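 The cellular assay used rat hepatocytes with functional OATPs to assess active transport. IC50 values are the average of at least two independent titrations.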

Acyl-CoA desaturase 1 [2] = target: T2, Acyl-CoA desaturase 1; assay: Inhibition of SCD-1 activity in rat liver microsomes assessed as reduction in [1-14C] stearoyl CoA desaturation by scintillation counting; design: species or system Microsome
How it was run: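 The enzymatic assay used SCD-induced rat liver microsomes. IC50 values are the average of at least two independent titrations.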

Mus musculus [3] = assay: Antidiabetic activity in C57BL/6 mouse LPD model assessed as reduction in liver SCD activity at 7.7 uM liver concentration dosed at 2 mg/kg, po measured 3 hrs post dosing; format: functional; conditions: C57BL6, 3 h
Mus musculus [4] = assay: Ratio of drug uptake in liver to harderian gland of C57BL/6 mouse at 10 mg/kg, po measured 6 hrs post dosing; conditions: in vivo
[5] = Drug level in harderian gland of C57BL/6 mouse at 10 mg/kg, po measured 6 hrs post dosing; format: ADME, organism-based, C57BL6; design: dose 10 mg/kg, route oral; conditions: read-out: Drug uptake
How it was run: (§1)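 Tissue distribution was measured in mice given 10 mg/kg PO, n = 2. Liver, plasma and Harderian gland drug concentrations were measured 6 h post dose. Liver/plasma and liver/Harderian ratios were taken from these concentrations.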

[6] = Drug level in plasma of C57BL/6 mouse at 10 mg/kg, po measured 6 hrs post dosing; format: ADME, organism-based, C57BL6; design: dose 10 mg/kg, route oral; conditions: read-out: Drug uptake; how it was run: as §1
[7] = Oral bioavailability in C57BL/6 mouse at 10 mg/kg; format: ADME, organism-based, C57BL6; conditions: in vivo
How it was run: (§2)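 C57BL6 mice were dosed orally at 10 mg/kg. Drug exposure was measured over 0–6 h to give AUC_0–6h, and oral bioavailability (F) was also determined.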

[8] = AUC (0 to 6 hrs) in C57BL/6 mouse at 10 mg/kg, po; format: ADME, organism-based, C57BL6; design: time < 6 hr, dose 10 mg/kg, route oral; conditions: plasma; how it was run: as §2
Acyl-CoA desaturase 1 [9] = target: T3, Acyl-CoA desaturase 1 (Mus musculus, UniProt P13516); assay: Inhibition of mouse SCD-1
T3 sequence (P13516 whole entry): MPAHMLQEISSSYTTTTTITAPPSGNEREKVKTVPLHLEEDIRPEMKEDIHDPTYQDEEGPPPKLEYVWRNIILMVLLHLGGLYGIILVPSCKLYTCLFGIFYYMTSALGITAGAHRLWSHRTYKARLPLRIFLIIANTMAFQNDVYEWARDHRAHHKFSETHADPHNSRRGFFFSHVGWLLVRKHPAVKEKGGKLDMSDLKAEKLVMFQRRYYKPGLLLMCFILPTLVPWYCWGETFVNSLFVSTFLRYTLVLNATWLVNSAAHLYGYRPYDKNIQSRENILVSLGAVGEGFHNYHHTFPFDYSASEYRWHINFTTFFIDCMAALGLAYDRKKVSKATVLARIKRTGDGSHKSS

[10] = Ratio of drug uptake in liver to plasma of C57BL/6 mouse at 10 mg/kg, po measured 6 hrs post dosing; format: ADME, organism-based, C57BL6; design: dose 10 mg/kg, route oral; how it was run: as §1
[11] = Drug level in liver of C57BL/6 mouse at 10 mg/kg, po measured 6 hrs post dosing; format: ADME, organism-based, C57BL6; design: dose 10 mg/kg, route oral; conditions: read-out: Drug uptake; how it was run: as §1
[12] = target: Acyl-CoA (8-3)-desaturase (Homo sapiens, UniProt O60427); assay: Inhibition of human delta-5 desaturase activity in human HepG2 cells using [1-14C]-stearic acid tracer; format: cell-based
Mus musculus [13] = assay: Antidiabetic activity in C57BL/6 mouse LPD model assessed as reduction in liver SCD activity at 14.8 uM liver concentration dosed at 10 mg/kg, po measured 3 hrs post dosing; format: functional; conditions: C57BL6, 3 h
HepG2 = assay: Ratio of IC50 for SCD-1 activity in organic anion transporting polypeptides-deficient human HepG2 cells to IC50 for SCD-1 activity in rat hepatocytes expressing organic anion transporting polypeptides; format: cell-based
How it was run: (§3)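 The fold shift is the ratio of IC50 values between two assays: rat liver microsomal enzyme, HepG2 whole cell, and OATP-containing rat hepatocytes. Each IC50 is the average of at least two independent titrations.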

Acyl-CoA 6-desaturase = target: T4, Acyl-CoA 6-desaturase (Homo sapiens, UniProt O95864); assay: Inhibition of human delta-6 desaturase activity in human HepG2 cells using [1-14C]-stearic acid tracer; format: cell-based
T4 sequence (O95864 whole entry): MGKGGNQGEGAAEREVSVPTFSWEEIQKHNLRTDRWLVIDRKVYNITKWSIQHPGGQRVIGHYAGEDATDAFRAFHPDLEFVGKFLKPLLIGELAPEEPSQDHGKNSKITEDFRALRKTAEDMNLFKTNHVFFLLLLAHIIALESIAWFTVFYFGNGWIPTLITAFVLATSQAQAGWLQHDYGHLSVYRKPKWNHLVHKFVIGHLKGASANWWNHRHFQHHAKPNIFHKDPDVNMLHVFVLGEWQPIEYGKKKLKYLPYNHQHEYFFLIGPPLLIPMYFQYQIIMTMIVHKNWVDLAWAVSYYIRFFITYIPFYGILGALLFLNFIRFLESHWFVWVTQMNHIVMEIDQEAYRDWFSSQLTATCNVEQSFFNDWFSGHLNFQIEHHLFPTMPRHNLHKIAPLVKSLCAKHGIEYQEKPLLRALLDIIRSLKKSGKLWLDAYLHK

[14] = target: T5, Stearoyl-CoA desaturase 5 (Homo sapiens, UniProt Q86SK9); assay: Inhibition of human SCD-5
T5 sequence (Q86SK9 whole entry): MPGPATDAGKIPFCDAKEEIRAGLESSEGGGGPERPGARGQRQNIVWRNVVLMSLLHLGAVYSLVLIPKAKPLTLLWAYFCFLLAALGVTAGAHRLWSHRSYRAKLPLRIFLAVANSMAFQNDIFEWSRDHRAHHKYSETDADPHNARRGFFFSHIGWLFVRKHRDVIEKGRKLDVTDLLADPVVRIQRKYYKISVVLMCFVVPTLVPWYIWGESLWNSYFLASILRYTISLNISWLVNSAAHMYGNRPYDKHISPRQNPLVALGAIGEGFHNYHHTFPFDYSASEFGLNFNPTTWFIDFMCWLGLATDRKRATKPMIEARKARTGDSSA

[15] = target: T6, Acyl-CoA desaturase 1 (Rattus norvegicus) (UniProt P07308); assay: Ratio of IC50 for SCD-1 activity in rat hepatocytes expressing organic anion transporting polypeptides to IC50 for SCD-1 activity in rat liver microsomes; conditions: Hepatocyte, Microsome; how it was run: as §3
T6 sequence (whole entry): T2 sequence (P07308 whole entry)

Mus musculus [16] = assay: Antidiabetic activity in po dosed C57BL/6 mouse LPD model assessed as reduction in liver SCD activity measured 3 hrs post dosing; conditions: C57BL6, Liver
Mus musculus [17] = assay: Antidiabetic activity in C57BL/6 mouse LPD model assessed as reduction in liver SCD activity at 4.9 uM liver concentration dosed at 2 mg/kg, po measured 3 hrs post dosing; format: functional; conditions: C57BL6, 3 h
Mus musculus [18] = assay: Antidiabetic activity in C57BL/6 mouse LPD model assessed as reduction in liver SCD activity at 1.6 uM liver concentration dosed at 0.4 mg/kg, po measured 3 hrs post dosing; format: functional; conditions: C57BL6, 3 h

Chain of Acyl-CoA (8-3)-desaturase (O60427 whole entry): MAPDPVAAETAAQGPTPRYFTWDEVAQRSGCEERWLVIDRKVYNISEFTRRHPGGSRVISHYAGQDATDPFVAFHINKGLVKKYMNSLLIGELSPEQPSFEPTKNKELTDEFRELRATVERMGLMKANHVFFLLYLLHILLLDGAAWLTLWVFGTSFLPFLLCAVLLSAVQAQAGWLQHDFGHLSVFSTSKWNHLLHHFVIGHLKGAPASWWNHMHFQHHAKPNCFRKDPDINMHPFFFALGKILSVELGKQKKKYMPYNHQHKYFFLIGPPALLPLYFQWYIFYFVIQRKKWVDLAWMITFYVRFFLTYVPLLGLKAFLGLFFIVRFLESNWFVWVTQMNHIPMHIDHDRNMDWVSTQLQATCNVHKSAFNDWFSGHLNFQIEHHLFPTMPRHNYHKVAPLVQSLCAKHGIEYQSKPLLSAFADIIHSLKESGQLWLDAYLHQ

SMILES: O=C(O)Cn1nnc(-c2cnc(N3CCC4(CC3)CN(c3cc(F)ccc3Cl)C4)s2)n1
- IC50 (Stearoyl-CoA desaturase): > 100 µM
- IC50 (Acyl-CoA desaturase 1 [1]): 0.438 µM
- IC50 (Acyl-CoA desaturase 1 [2]): 0.036 µM

SMILES: O=C(O)Cn1nnc(-c2cnc(N3CC4CN(c5cc(F)ccc5Cl)CC4C3)s2)n1 (stereo not drawn)
- IC50 (Stearoyl-CoA desaturase): 15.4 µM
- IC50 (Acyl-CoA desaturase 1 [1]): 0.233 µM
- IC50 (Acyl-CoA desaturase 1 [2]): 0.034 µM

SMILES: O=C(O)Cn1nnc(-c2cnc(N3CC4(C3)CN(c3cc(F)ccc3Cl)C4)s2)n1
- IC50 (Stearoyl-CoA desaturase): 50.9 µM
- IC50 (Acyl-CoA desaturase 1 [1]): 0.103 µM
- IC50 (Acyl-CoA desaturase 1 [2]): 0.043 µM

SMILES: O=C(O)Cn1nnc(-c2nnc(N3CC4CN(c5cc(F)ccc5Cl)CC4C3)s2)n1 (stereo not drawn)
- IC50 (Stearoyl-CoA desaturase): > 10 µM
- IC50 (Acyl-CoA desaturase 1 [1]): 0.3 µM
- IC50 (Acyl-CoA desaturase 1 [2]): 0.059 µM

SMILES: O=C(O)Cn1nnc(-c2cnc(N3C[C@@H]4C[C@H]3CN4c3cc(F)ccc3Cl)s2)n1
- IC50 (Stearoyl-CoA desaturase): 9.14 µM
- IC50 (Acyl-CoA desaturase 1 [1]): 0.176 µM
- IC50 (Acyl-CoA desaturase 1 [2]): 0.029 µM

SMILES: O=C(O)Cn1nnc(-c2cnc(N3CCN(c4cc(F)ccc4Cl)CC3)s2)n1
- IC50 (Stearoyl-CoA desaturase): 4.2 µM
- inhibition in vivo at 2 mg/kg (Mus musculus [3]): 61%
- Ratio (Mus musculus [4]): 180
- concentration at 6 h [5]: 50 nM
- concentration at 6 h [6]: 220 nM
- IC50 (Acyl-CoA desaturase 1 [1]): 0.134 µM
- IC50 (Acyl-CoA desaturase 1 [2]): 0.028 µM
- bioavailability [7]: 15%
- AUC(0-t) at 6 h [8]: 0.7 µM·h
- IC50 (Acyl-CoA desaturase 1 [9]): 0.021 µM
- Kp at 6 h [10]: 40
- concentration at 6 h [11]: 9300 nM

SMILES: O=C(O)Cn1nnc(-c2cnc(N3CC4(CCN(c5cc(F)ccc5Cl)CC4)C3)s2)n1
- IC50 (Stearoyl-CoA desaturase): > 100 µM
- IC50 (Acyl-CoA desaturase 1 [1]): 0.506 µM
- IC50 (Acyl-CoA desaturase 1 [2]): 0.128 µM

SMILES: O=C(O)Cn1nnc(-c2cc(N3CC4CN(c5cc(F)ccc5Cl)CC4C3)no2)n1 (stereo not drawn)
- IC50 [12]: > 80 µM
- IC50 (Stearoyl-CoA desaturase): 9.9 µM
- inhibition in vivo at 10 mg/kg (Mus musculus [13]): 72%
- Ratio IC50 (HepG2): 50
- IC50 (Acyl-CoA 6-desaturase): > 80 µM
- IC50 (Acyl-CoA desaturase 1 [1]): 0.198 µM
- IC50 [14]: 0.242 µM
- IC50 (Acyl-CoA desaturase 1 [2]): 0.024 µM
- bioavailability [7]: 24%
- AUC(0-t) at 6 h [8]: 2.1 µM·h
- IC50 (Acyl-CoA desaturase 1 [9]): 0.018 µM
- Ratio IC50 [15]: 8
- concentration at 6 h [11]: 2700 nM

SMILES: O=C(O)Cn1nnc(-c2cc(N3CCC(Oc4cc(F)ccc4Br)CC3)no2)n1 [MK-8245]
- ED50 (Mus musculus [16]): 1 mg/kg
- concentration at 6 h [6]: 30 nM
- inhibition in vivo at 2 mg/kg (Mus musculus [17]): 89%
- inhibition in vivo at 0.4 mg/kg (Mus musculus [18]): 49%
- Kp at 6 h [10]: 90
